Assay outcomes deposited in PubChem by several laboratories.
Sampled rows, rich in hits. Any-hit rate of the full collection: about 2%.
NS3 helicase inh = HCV NS3 helicase inhibition; NS3 helicase DNA unwinding, Cy5 molecular beacon fluorescence; inhibition, % at 10.9 µM; 290,000 compounds, 0.56% hits; AID 1800;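 active = inhibition above the mean of all tested compounds plus 3 SD, set per campaign, cut at about 35% in these data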
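Material: hepatitis C virus NS3 helicase domain fragment enzyme; measured by: Cy5 fluorescence, 0 and 60 min reads; control set: DMSO and thioflavine S; incubation: 60 min unwinding reaction at 25 °C after ATP addition; read-out basis: % inhibition from 60/0 min fluorescence ratio, DMSO 0%, thioflavine S 100%; repeats: singlicate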
eIF4H inh = inhibitors of RNA binding by human eIF4H; AID 2012; eIF4H fluorescence polarization binding assay; 290,000 compounds, 0.94% hits; inhibition, % at 35 µM; Q15056;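 note: calls also rest on retests at 20 µM and on dose response follow-up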
DNA FID counter = fluorescent intercalator displacement, NS3 helicase counter-screen; DNA fluorescent intercalator displacement, fluorescence; inhibition, % at 7.9 µM; 290,000 compounds, 0.17% hits; AID 1845; in the data active = inhibition above about 37%;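 note: higher means more ethidium bromide displaced from hairpin DNA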
core dimer inh = blocks dimerization of HCV core protein; 300,000 compounds, 0.33% hits; inhibition, % at 5 µM; TR-FRET GST/Flag-core106 dimerization, 1536-well; AID 1899;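 active = inhibition above the mean of all tested compounds plus 3 SD, set per screening campaign, cut at about 45% in these data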
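Assay system: GST-tagged and Flag-tagged HCV core protein residues 1-106 / Times: compound-protein-antibody incubation 4 h at 22.5 °C / Signal: time-resolved FRET, ex 340 nm, em 617 and 671 nm / Evaluation: % inhibition based on acceptor/donor emission ratio / Benchmarks: wells lacking GST-core106 and wells with excess unlabelled core106 / Repeats: singlicate, one well per compound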
PABP FP inh = PABP-poly(A) binding inhibition | inhibition, % at 35 µM | 290,000 compounds, 1% hits | AID 2014 | PABP-poly(A) RNA binding, fluorescence polarization | P11940;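 note: calls also rest on retests at 20 µM and on dose response follow-up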
Target sequence (P11940 whole entry, looked up): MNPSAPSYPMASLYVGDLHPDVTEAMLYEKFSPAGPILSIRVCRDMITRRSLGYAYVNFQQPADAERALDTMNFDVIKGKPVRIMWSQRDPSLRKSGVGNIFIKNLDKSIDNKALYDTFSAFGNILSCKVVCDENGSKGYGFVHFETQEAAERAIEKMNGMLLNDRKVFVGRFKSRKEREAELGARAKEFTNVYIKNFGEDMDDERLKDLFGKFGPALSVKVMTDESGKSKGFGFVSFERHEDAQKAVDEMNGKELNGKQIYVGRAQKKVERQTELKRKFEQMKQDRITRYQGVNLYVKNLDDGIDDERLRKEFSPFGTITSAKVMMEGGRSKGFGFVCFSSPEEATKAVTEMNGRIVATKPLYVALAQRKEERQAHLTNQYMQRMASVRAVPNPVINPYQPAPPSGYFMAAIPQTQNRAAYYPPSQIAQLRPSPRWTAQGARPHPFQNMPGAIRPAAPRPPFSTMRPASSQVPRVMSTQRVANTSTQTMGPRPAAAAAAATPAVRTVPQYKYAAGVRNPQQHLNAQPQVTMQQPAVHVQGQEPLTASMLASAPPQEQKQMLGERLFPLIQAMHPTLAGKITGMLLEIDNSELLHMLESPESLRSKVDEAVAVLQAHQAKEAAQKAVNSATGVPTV
MLLE-PAM2 inh = inhibitors of microRNA-mediated deadenylation, human PABP1 MLLE binding | inhibition, % at 20 µM | P11940 | 360,000 compounds, 0.36% hits | GST-MLLE / FITC-PAM2 fluorescence polarization; in the data active = inhibition above about 35%, passing the limit was not always enough
Of the large screens only hits and unclear results are named; the others gave an inactive call. Unless noted, the rule behind the calls is not given here.

c1ccc(COC2CCCN(Cc3nc(-c4cccs4)no3)C2)nc1 (centres undefined)	MLLE-PAM2 inh 40
CC1C/C(=C/c2cccn2C)C(=O)/C(=C/c2cccn2C)C1 (centres undefined)	eIF4H inh 58.4, PABP FP inh 92.8
COc1ccccc1CNc1nc(NCCN2CCNC2=O)c2sccc2n1	none (no result: NS3 helicase inh, eIF4H inh, DNA FID counter, core dimer inh, PABP FP inh)
CCCNC(=O)NCCc1c(C)[nH]c2ccccc12	MLLE-PAM2 inh 53.5
Cc1ccc(OCC(=O)NC(=S)Nc2cccc(NC(=O)c3ccccc3)c2)cc1	MLLE-PAM2 inh 38
O=C(COC(=O)c1ccc(Cl)c(S(=O)(=O)N2CCCCC2)c1)NC1CCCCC1	none (no result: NS3 helicase inh, eIF4H inh, DNA FID counter, core dimer inh, PABP FP inh)
COc1cccc(-n2sc3c(c2=S)-c2cc(OC)ccc2NC3(C)C)c1	none
CCCCN(C(=O)c1cc(-c2ccco2)nc2ccccc12)c1c(N)n(CCCC)c(=O)[nH]c1=O	none (no result: NS3 helicase inh, eIF4H inh, DNA FID counter, PABP FP inh)
Cc1nc(NC(=O)/C=C/c2ccco2)sc1C	none
Cn1c(N)c(NC(=S)NC2CCCCC2)c(=O)n(C)c1=O	none (no result: NS3 helicase inh, eIF4H inh, DNA FID counter, core dimer inh, PABP FP inh)
O=C(O)CN1C(=O)/C(=C/c2ccccc2Cl)Oc2ccccc21	none
Cc1ccc(S(=O)(=O)/C(C#N)=C/c2c(N3CCN(Cc4ccccc4)CC3)nc3ccccn3c2=O)cc1	eIF4H inh inconclusive, PABP FP inh 43
COC(=O)[C@@H](NS(=O)(=O)c1cc(Br)ccc1Br)C(C)C	none (no result: NS3 helicase inh, eIF4H inh, DNA FID counter, core dimer inh, PABP FP inh)
CCOc1ccccc1N(C(=O)c1snc(C(N)=O)c1N)C(C(=O)NC1CCCC1)c1cccs1 (centres undefined)	MLLE-PAM2 inh 59
Cc1cccc(Nc2nnc(SCC3CCCCO3)s2)c1C (centres undefined)	eIF4H inh 1.8
O=C(O)c1ccc(NCc2ccncc2)cc1	none
Cc1cc(C(N)=O)c2ccccc2n1	none
CC1CCC2(CC1)NC(=O)N(CC(=O)Nc1sc3c(c1C(N)=O)CCC3)C2=O (centres undefined)	eIF4H inh 76.0, core dimer inh 52.2, PABP FP inh 3.7
NS(=O)(=O)c1cccc(NC(=O)COC(=O)Cc2ccc(S(=O)(=O)N3CCOCC3)s2)c1	none (no result: NS3 helicase inh, eIF4H inh, DNA FID counter, core dimer inh, PABP FP inh)
Cc1ccccc1N=C(N)Nc1ccccc1C	MLLE-PAM2 inh 58 (no result: NS3 helicase inh, eIF4H inh, DNA FID counter, core dimer inh, PABP FP inh)
O=C(CBr)N1CCc2ccccc2C(c2ccccc2)C1 (centres undefined)	eIF4H inh 84.0
COc1ccccc1N1CCN(Cc2ccc(O)c3ncccc23)CC1	none
Nn1c(SCC(=O)NCCN2C(=O)CSC2=O)nnc1-c1ccc(OC(F)F)cc1	none (no result: NS3 helicase inh, eIF4H inh, DNA FID counter, PABP FP inh)
O=C(NNc1ccccc1[N+](=O)[O-])Nc1ccc(Cl)c(Cl)c1	none
COC(=O)C(C)N1C(=O)S/C(=C\c2ccc(-c3ccc(C(=O)O)cc3C)o2)C1=O (centres undefined)	eIF4H inh 52, PABP FP inh 45
O=C(CCC(=O)N1CCN(c2ccc(C(F)(F)F)cn2)CC1)c1cccs1	none (no result: NS3 helicase inh, eIF4H inh, DNA FID counter, core dimer inh, PABP FP inh)
COc1ccc(CCNC(=O)Nc2cccs2)c(OC)c1	none
CN1CCc2nc(NC(=O)c3cccc(OC(F)F)c3)sc2C1	eIF4H inh 73.9, PABP FP inh 83.1
COc1ccc(CP(=O)(c2ccccc2)c2ccccc2)cc1	none
CCC[C@H](CN[C@@H](CNC)[C@H](C)CC)NCCc1cc(C(F)(F)F)cc(C(F)(F)F)c1	DNA FID counter 39
O=C(Nc1ccccc1)c1cc(C2CCCN(C(=O)c3cccs3)C2)on1 (centres undefined)	none (no result: NS3 helicase inh, eIF4H inh, DNA FID counter, core dimer inh, PABP FP inh)
CN(C)/C=C1\C(=O)N(c2ccc(Cl)c(Cl)c2)CS1(=O)=O	none
COc1ccc(-c2ccc3c(c2)C2CC3CCN2S(=O)(=O)c2ccccc2C)cc1 (centres undefined)	none (no result: NS3 helicase inh, eIF4H inh, DNA FID counter, core dimer inh, PABP FP inh)
CCOC(=O)COc1nc(-c2ccco2)cc(-c2ccco2)c1C#N	eIF4H inh 88.8, PABP FP inh 57.7
O=C(Nc1ccn(CCCNC2CCN(Cc3ccccc3)CC2)c(=O)n1)OCc1ccccc1	none (no result: NS3 helicase inh, eIF4H inh, DNA FID counter, core dimer inh, PABP FP inh)
Cc1cc(-c2cc(-c3ccc(Cl)cc3)nc(N)c2C#N)co1	eIF4H inh inconclusive, PABP FP inh 44
CC(C)(C)OC(=O)CN1C(=O)S/C(=C\c2ccc(-c3cccc(C(=O)O)c3)o2)C1=O	eIF4H inh 65.4 (no result: MLLE-PAM2 inh)
Cc1ccc(Cl)cc1S(=O)(=O)N1CCC(C(=O)NC2CCN(Cc3ccccc3)CC2)CC1	none
CCn1c(=S)sc2c(=O)[nH]c(SCC(=O)Nc3cc(OC)ccc3OC)nc21	none
CCN(C(=S)Nc1cccc2ccccc12)c1ccccc1	none (no result: NS3 helicase inh, eIF4H inh, DNA FID counter, core dimer inh, PABP FP inh)
CN(Cc1ccccc1)C(=O)c1ccc(Nc2nc(C(N)Cc3ccc(C(F)(F)F)cc3)cs2)nc1 (centres undefined)	none (no result: NS3 helicase inh, eIF4H inh, DNA FID counter, core dimer inh, PABP FP inh)
O=C(NC(=S)Nc1ccc2c(c1)OCCO2)c1ccccc1F	none
Cc1cc(C)n(NC(=S)NC2CCCC2)c(=O)c1C#N	MLLE-PAM2 inh 45
CC(O)CNc1cnccn1 (centres undefined)	eIF4H inh 63, PABP FP inh 71
COc1cccc(C(=O)C2CCCN(Cc3cccn3-c3cccnc3)C2)c1 (centres undefined)	PABP FP inh 1.0
Nc1nc2ncc(C(=O)c3cc(Cl)cc(Cl)c3O)cc2s1	eIF4H inh 88.7
CS(=O)(=O)c1ccc(Cl)c(NC(=O)CSc2n[nH]c(-c3cccs3)n2)c1	none (no result: NS3 helicase inh, eIF4H inh, DNA FID counter, core dimer inh, PABP FP inh)
C#CCN1C(=O)S/C(=C\c2ccc(-c3ccc(C(=O)O)cc3C)o2)C1=O	eIF4H inh 75.8, PABP FP inh 71.6
CCCCN(CC)CCNC(=S)Nc1ccc2nc(N3CCN(C)CC3)cc(C)c2c1	DNA FID counter 43.0
CCOC(=O)c1cnc2c(ccc3ccccc32)c1NCCCN(C)C	DNA FID counter 81
CCCCN(C)CCNC(=O)C1CCN(S(=O)(=O)c2cccc3nsnc23)CC1	none
CCOC(=O)SC1=N/C(=C\c2ccc(N(C)C)cc2)C(=O)S1	eIF4H inh 111, PABP FP inh 116
COc1ccc(-c2coc3c(C(=O)NCC(C)C)cccc23)c(C)c1	none (no result: NS3 helicase inh, eIF4H inh, DNA FID counter, core dimer inh, PABP FP inh)
CCOCc1nc2nc(Cl)c(Cl)nc2[nH]1	none (no result: NS3 helicase inh, eIF4H inh, DNA FID counter, core dimer inh, PABP FP inh)
C[C@@H]1CN([C@@H](C)CO)S(=O)(=O)c2ccc(Br)cc2O[C@H]1CN(C)C(=O)Nc1ccc2c(c1)OCO2	none (no result: NS3 helicase inh, eIF4H inh, DNA FID counter, core dimer inh, PABP FP inh)
